According to ChEMBL document CHEMBL4350961, “Discovery of Pyrrolo[3,2- d]pyrimidin-4-one Derivatives as a New Class of Potent and Cell-Active Inhibitors of P300/CBP-Associated Factor Bromodomain” (J Med Chem, 2019):
Activity calls are given as the source filed them. The rule behind the calls is not given here.

How the values were obtained:
[1] = target: Histone acetyltransferase KAT2B (Homo sapiens, UniProt Q92831); experiment: Inhibition of Halo-tagged histone H3.3 binding to N-terminal Nano luciferase-fused full-length PCAF (unknown origin) expressed in HEK293T cells co-expressing C-terminal Halo-tagged histone H3.3 measured after 18 hrs by 618 fluorescent ligand-based BRET assay; format: cell-based
Summary of the method: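 HEK293T cells co-transfected with histone H3.3-HaloTag and PCAF-NanoLuc. After 20 h, cells replated at 2×10^5/ml in phenol red-free DMEM with 4% FBS, with or without 100 nM NanoBRET 618 ligand. Compound dilutions or DMSO added, then 18 h at 37 °C, 5% CO2. Nano-Glo substrate added; 610/460 nm ratio minus no-ligand blank, in mBU; n = 2 biological replicates.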

MEF [2] = experiment: Effect on Icos gene expression in MEF cells at 2.5 uM measured after 48 hrs by RNA-sequencing analysis relative to control; format: functional, Mus musculus
Summary of the method: (§1)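 Mouse embryonic fibroblasts treated 48 h; negative-control enantiomer at 2.5 µM, DMSO as blank. Total RNA extracted with TRIzol, checked by NanoDrop, then RNA-seq with n = 3 per set. Genes called changed at >1.5-fold with p < 0.05 against blank.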

MEF [3] = experiment: Effect on Lonrf3 gene expression in MEF cells at 2.5 uM measured after 48 hrs by RNA-sequencing analysis relative to control; format: functional, Mus musculus; summary of the method: as §1
MEF [4] = experiment: Effect on Slitrk6 gene expression in MEF cells at 2.5 uM measured after 48 hrs by RNA-sequencing analysis relative to control; format: functional, Mus musculus; summary of the method: as §1
MEF [5] = experiment: Effect on Klk9 gene expression in MEF cells at 2.5 uM measured after 48 hrs by RNA-sequencing analysis relative to control; format: functional, Mus musculus; summary of the method: as §1
MEF [6] = experiment: Effect on Gm3173 gene expression in MEF cells at 2.5 uM measured after 48 hrs by RNA-sequencing analysis relative to control; format: functional, Mus musculus; summary of the method: as §1
MEF [7] = experiment: Effect on Clec5a gene expression in MEF cells at 2.5 uM measured after 48 hrs by RNA-sequencing analysis relative to control; format: functional, Mus musculus; summary of the method: as §1
MEF [8] = experiment: Effect on plekhb1 gene expression in MEF cells at 2.5 uM measured after 48 hrs by RNA-sequencing analysis relative to control; format: functional, Mus musculus
Summary of the method: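 MEF cells treated for 48 h with test compound, with (S,S) enantiomer at 2.5 µM as negative control and DMSO as blank; total RNA (TRIzol, n = 3 per set) analysed by RNA-seq; genes counted as changed at >1.5-fold, p < 0.05, relative to blank control.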

MEF [9] = experiment: Effect on Tfap4 gene expression in MEF cells at 2.5 uM measured after 48 hrs by RNA-sequencing analysis relative to control; format: functional, Mus musculus; summary of the method: as §1
MEF [10] = experiment: Effect on Tnfsf15 gene expression in MEF cells at 2.5 uM measured after 48 hrs by RNA-sequencing analysis relative to control; format: functional, Mus musculus; summary of the method: as §1
MEF [11] = experiment: Effect on Slco1a5 gene expression in MEF cells at 2.5 uM measured after 48 hrs by RNA-sequencing analysis relative to control; format: functional, Mus musculus; summary of the method: as §1
MEF [12] = experiment: Effect on Nuggc gene expression in MEF cells at 2.5 uM measured after 48 hrs by RNA-sequencing analysis relative to control; format: functional, Mus musculus; summary of the method: as §1
MEF [13] = experiment: Effect on Guca1a gene expression in MEF cells at 2.5 uM measured after 48 hrs by RNA-sequencing analysis relative to control; format: functional, Mus musculus; summary of the method: as §1
MEF [14] = experiment: Effect on Ttbk1 gene expression in MEF cells at 2.5 uM measured after 48 hrs by RNA-sequencing analysis relative to control; format: functional, Mus musculus; summary of the method: as §1
MEF [15] = experiment: Effect on Hpgd gene expression in MEF cells at 2.5 uM measured after 48 hrs by RNA-sequencing analysis relative to control; format: functional, Mus musculus; summary of the method: as §1
MEF [16] = experiment: Effect on Bmp3 gene expression in MEF cells at 2.5 uM measured after 48 hrs by RNA-sequencing analysis relative to control; format: functional, Mus musculus; summary of the method: as §1
MEF [17] = experiment: Effect on Pyhin1 gene expression in MEF cells at 2.5 uM measured after 48 hrs by RNA-sequencing analysis relative to control; format: functional, Mus musculus; summary of the method: as §1
MEF [18] = experiment: Effect on Slc26a7 gene expression in MEF cells at 2.5 uM measured after 48 hrs by RNA-sequencing analysis relative to control; format: functional, Mus musculus; summary of the method: as §1
MEF [19] = experiment: Effect on Aatk gene expression in MEF cells at 2.5 uM measured after 48 hrs by RNA-sequencing analysis relative to control; format: functional, Mus musculus; summary of the method: as §1
MEF [20] = experiment: Effect on Pkdrej gene expression in MEF cells at 2.5 uM measured after 48 hrs by RNA-sequencing analysis relative to control; format: functional, Mus musculus; summary of the method: as §1
MEF [21] = experiment: Effect on Zfp551 gene expression in MEF cells at 2.5 uM measured after 48 hrs by RNA-sequencing analysis relative to control; format: functional, Mus musculus; summary of the method: as §1
MEF [22] = experiment: Effect on H60b gene expression in MEF cells at 2.5 uM measured after 48 hrs by RNA-sequencing analysis relative to control; format: functional, Mus musculus; summary of the method: as §1
MEF [23] = experiment: Effect on Gm36718 gene expression in MEF cells at 2.5 uM measured after 48 hrs by RNA-sequencing analysis relative to control; format: functional, Mus musculus; summary of the method: as §1
MEF [24] = experiment: Effect on Nr4a3 gene expression in MEF cells at 2.5 uM measured after 48 hrs by RNA-sequencing analysis relative to control; format: functional, Mus musculus; summary of the method: as §1
MEF [25] = experiment: Effect on S100a8 gene expression in MEF cells at 2.5 uM measured after 48 hrs by RNA-sequencing analysis relative to control; format: functional, Mus musculus; summary of the method: as §1
MEF [26] = experiment: Effect on Mpz gene expression in MEF cells at 2.5 uM measured after 48 hrs by RNA-sequencing analysis relative to control; format: functional, Mus musculus; summary of the method: as §1
MEF [27] = experiment: Effect on P2rx6 gene expression in MEF cells at 2.5 uM measured after 48 hrs by RNA-sequencing analysis relative to control; format: functional, Mus musculus; summary of the method: as §1
MEF [28] = experiment: Effect on Gucy1a3 gene expression in MEF cells at 2.5 uM measured after 48 hrs by RNA-sequencing analysis relative to control; format: functional, Mus musculus; summary of the method: as §1
MEF [29] = experiment: Effect on LL6 gene expression in MEF cells at 2.5 uM measured after 48 hrs by RNA-sequencing analysis relative to control; format: functional, Mus musculus; summary of the method: as §1
MEF [30] = experiment: Effect on Gabra3 gene expression in MEF cells at 2.5 uM measured after 48 hrs by RNA-sequencing analysis relative to control; format: functional, Mus musculus; summary of the method: as §1
MEF [31] = experiment: Effect on Erbb3 gene expression in MEF cells at 2.5 uM measured after 48 hrs by RNA-sequencing analysis relative to control; format: functional, Mus musculus; summary of the method: as §1
MEF [32] = experiment: Effect on Cttnbp2 gene expression in MEF cells at 2.5 uM measured after 48 hrs by RNA-sequencing analysis relative to control; format: functional, Mus musculus; summary of the method: as §1
MEF [33] = experiment: Effect on Fmn2 gene expression in MEF cells at 2.5 uM measured after 48 hrs by RNA-sequencing analysis relative to control; format: functional, Mus musculus; summary of the method: as §1
MEF [34] = experiment: Effect on Erv3 gene expression in MEF cells at 2.5 uM measured after 48 hrs by RNA-sequencing analysis relative to control; format: functional, Mus musculus; summary of the method: as §1
MEF [35] = experiment: Effect on Acod1 gene expression in MEF cells at 2.5 uM measured after 48 hrs by RNA-sequencing analysis relative to control; format: functional, Mus musculus; summary of the method: as §1
MEF [36] = experiment: Effect on Gabra4 gene expression in MEF cells at 2.5 uM measured after 48 hrs by RNA-sequencing analysis relative to control; format: functional, Mus musculus; summary of the method: as §1
MEF [37] = experiment: Effect on Dlx4 gene expression in MEF cells at 2.5 uM measured after 48 hrs by RNA-sequencing analysis relative to control; format: functional, Mus musculus; summary of the method: as §1

Compound | inhibition [1] | fold change (FC) (MEF [2]) | fold change (FC) (MEF [3]) | fold change (FC) (MEF [4]) | fold change (FC) (MEF [5]) | fold change (FC) (MEF [6]) | fold change (FC) (MEF [7]) | fold change (FC) (MEF [8]) | fold change (FC) (MEF [9]) | fold change (FC) (MEF [10]) | fold change (FC) (MEF [11]) | fold change (FC) (MEF [12]) | fold change (FC) (MEF [13]) | fold change (FC) (MEF [14]) | fold change (FC) (MEF [15]) | fold change (FC) (MEF [16]) | fold change (FC) (MEF [17]) | fold change (FC) (MEF [18]) | fold change (FC) (MEF [19]) | fold change (FC) (MEF [20]) | also measured
CN1C[C@@H](Nc2nc3cc[nH]c3c(=O)n2C)C[C@@H](c2ccc3c(c2)OCCO3)C1 | inactive | >1.5 | >1.5 | >1.5 | >1.5 | >1.5 | >1.5 | >1.5 | >1.5 | >1.5 | >1.5 | >1.5 | >1.5 | >1.5 | >1.5 | >1.5 | >1.5 | >1.5 | >1.5 | >1.5 | fold change (FC) (MEF [21]): >1.5; fold change (FC) (MEF [22]): >1.5; fold change (FC) (MEF [23]): >1.5; fold change (FC) (MEF [24]): >1.5; fold change (FC) (MEF [25]): >1.5; fold change (FC) (MEF [26]): >1.5; fold change (FC) (MEF [27]): >1.5; fold change (FC) (MEF [28]): >1.5; fold change (FC) (MEF [29]): >1.5; fold change (FC) (MEF [30]): >1.5; fold change (FC) (MEF [31]): >1.5; fold change (FC) (MEF [32]): >1.5; fold change (FC) (MEF [33]): >1.5; fold change (FC) (MEF [34]): >1.5; fold change (FC) (MEF [35]): >1.5; fold change (FC) (MEF [36]): >1.5; fold change (FC) (MEF [37]): >1.5
CN1C[C@H](Nc2nc3cc[nH]c3c(=O)n2C)C[C@H](c2ccc3c(c2)OCCO3)C1 | Dose-dependent effect | >1.5 | >1.5 | >1.5 | >1.5 | >1.5 | >1.5 | >1.5 | >1.5 | >1.5 | >1.5 | >1.5 | >1.5 | >1.5 | >1.5 | >1.5 | >1.5 | >1.5 | >1.5 | >1.5 | IC50 [1]: 118 nM; fold change (FC) (MEF [21]): >1.5; fold change (FC) (MEF [22]): >1.5; fold change (FC) (MEF [23]): >1.5; fold change (FC) (MEF [24]): >1.5; fold change (FC) (MEF [25]): >1.5; fold change (FC) (MEF [26]): >1.5; fold change (FC) (MEF [27]): >1.5; fold change (FC) (MEF [28]): >1.5; fold change (FC) (MEF [29]): >1.5; fold change (FC) (MEF [30]): >1.5; fold change (FC) (MEF [31]): >1.5; fold change (FC) (MEF [32]): >1.5; fold change (FC) (MEF [33]): >1.5; fold change (FC) (MEF [34]): >1.5; fold change (FC) (MEF [35]): >1.5; fold change (FC) (MEF [36]): >1.5; fold change (FC) (MEF [37]): >1.5
